Experimental data from ChEMBL document CHEMBL4765302, “Design, synthesis and biological evaluation of novel histone deacetylase1/2 (HDAC1/2) and cyclin-dependent Kinase2 (CDK2) dual inhibitors against malignant cancer” (Eur J Med Chem, 2020).

How the values were obtained:
HepG2 [1] = experiment: Antiproliferative activity against human HepG2 cells assessed as reduction in cell growth at 8 uM incubated for 72 hrs by CCK-8 assay relative to control; assay type: functional
NCI-H460 [2] = experiment: Antiproliferative activity against human H460 cells assessed as reduction in cell growth at 2 uM incubated for 72 hrs by CCK-8 assay relative to control; assay type: functional
HCT-116 [3] = experiment: Antiproliferative activity against human HCT-116 cells assessed as reduction in cell growth at 2 uM incubated for 72 hrs by CCK-8 assay relative to control; assay type: functional
Histone deacetylase 1 = Histone deacetylase 1 (Homo sapiens, UniProt Q13547); experiment: Inhibition of recombinant human HDAC1 at 10 uM using SIRT1 as substrate incubated for 10 mins followed by substrate addition and measured after 30 mins by fluorescence based assay relative to control; conditions: time 40.0 min
Procedure, shortened: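 Enzyme inhibition of HDAC1 measured at a single concentration of 10 µM, tested alongside the cell-growth screen.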

HCT-116 [4] = experiment: Antiproliferative activity against human HCT-116 cells assessed as reduction in cell growth at 8 uM incubated for 72 hrs by CCK-8 assay relative to control; assay type: functional
NCI-H460 [5] = experiment: Antiproliferative activity against human H460 cells assessed as reduction in cell growth at 8 uM incubated for 72 hrs by CCK-8 assay relative to control; assay type: functional
HepG2 [6] = experiment: Antiproliferative activity against human HepG2 cells assessed as reduction in cell growth at 2 uM incubated for 72 hrs by CCK-8 assay relative to control; assay type: functional
NCI-H460 [7] = experiment: Antiproliferative activity against human NCI-H460 cells assessed as reduction in cell growth incubated for 72 hrs by CCK-8 assay; assay type: functional, cell-based; conditions: NCI-H460, 72 h
Procedure, shortened: (§1)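 IC50 by CCK-8 assay across five solid-tumour lines (HCT116, HepG2, H460, HeLa, A375). Run only for compounds chosen after the single-concentration screen, with CS055 and roscovitine as references.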

HeLa = experiment: Antiproliferative activity against human HeLa cells assessed as reduction in cell growth incubated for 72 hrs by CCK-8 assay; assay type: functional, cell-based; procedure, shortened: as §1
HCT-116 [8] = experiment: Antiproliferative activity against human HCT-116 cells assessed as reduction in cell growth incubated for 72 hrs by CCK-8 assay; assay type: functional, cell-based; conditions: HCT-116, 72 h; procedure, shortened: as §1
HepG2 [9] = experiment: Antiproliferative activity against human HepG2 cells assessed as reduction in cell growth incubated for 72 hrs by CCK-8 assay; assay type: functional, cell-based; conditions: HepG2, 72 h; procedure, shortened: as §1
A-375 = experiment: Antiproliferative activity against human A-375 cells assessed as reduction in cell growth incubated for 72 hrs by CCK-8 assay; assay type: functional, cell-based; conditions: A-375, 72 h; procedure, shortened: as §1

Chain of Histone deacetylase 1 (Q13547 whole entry): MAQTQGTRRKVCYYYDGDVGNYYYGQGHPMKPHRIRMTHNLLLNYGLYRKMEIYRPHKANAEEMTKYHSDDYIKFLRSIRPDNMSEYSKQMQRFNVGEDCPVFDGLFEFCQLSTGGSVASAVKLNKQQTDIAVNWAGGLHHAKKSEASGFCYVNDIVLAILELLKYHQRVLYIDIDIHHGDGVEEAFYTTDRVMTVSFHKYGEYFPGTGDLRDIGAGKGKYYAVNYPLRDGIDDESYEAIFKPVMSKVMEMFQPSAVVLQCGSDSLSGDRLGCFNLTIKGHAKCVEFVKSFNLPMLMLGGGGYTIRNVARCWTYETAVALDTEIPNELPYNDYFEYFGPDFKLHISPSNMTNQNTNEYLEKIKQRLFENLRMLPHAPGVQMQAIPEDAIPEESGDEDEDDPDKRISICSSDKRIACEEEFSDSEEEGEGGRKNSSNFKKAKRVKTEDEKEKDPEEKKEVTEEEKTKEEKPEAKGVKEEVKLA

Row | Structure (SMILES) | inhibition at 8 µM (HepG2 [1]) [%] | inhibition at 2 µM (NCI-H460 [2]) [%] | inhibition at 2 µM (HCT-116 [3]) [%] | inhibition (Histone deacetylase 1) [%] | inhibition at 8 µM (HCT-116 [4]) [%] | inhibition at 8 µM (NCI-H460 [5]) [%] | inhibition at 2 µM (HepG2 [6]) [%] | IC50 (NCI-H460 [7]) [µM] | IC50 (HeLa) [µM] | IC50 (HCT-116 [8]) [µM] | IC50 (HepG2 [9]) [µM] | IC50 (A-375) [µM]
1 | Nc1ccccc1NC(=O)/C=C/c1ccc(Cn2cnc3c(NC4CCCCC4)nc(Cl)nc32)cc1 | 42.6 | 8.09 | 3.34 | 28.2 | 18.7 | 24.9 | 3.83 |  |  |  |  | 
2 | CC(C)n1cnc2c(NCc3ccc(C(=O)Nc4ccccc4N)cc3)nc(Cl)nc21 | 74.4 | 54.1 | 73.2 | 89.7 | 76 | 80.5 | 63.8 | 3.41 | 2.13 | 0.8 | 3.32 | 2.17
3 | Nc1ccccc1NC(=O)/C=C/c1ccc(Cn2cnc3c(Nc4cccc(OC(F)(F)F)c4)nc(Cl)nc32)cc1 | 37.6 | 2.1 | 2.8 | 40.3 | 5.23 | 66.7 | 16.2 |  |  |  |  | 
4 | CC1CCN(c2nc(Cl)nc3c2ncn3Cc2ccc(/C=C/C(=O)Nc3ccccc3N)cc2)CC1 | 32.2 | 8.24 | 4.24 | 4.87 | 26.9 | 10.8 | 8.73 |  |  |  |  | 
5 | Nc1ccccc1NC(=O)c1ccc(Cn2cnc3c(Nc4ccccc4)nc(Cl)nc32)cc1 | 74.8 | 42.7 | 71.4 | 84 | 83.5 | 77.8 | 49.6 | 5.74 | 2.92 | 1.07 | 4.18 | 2.8
6 | CN1CCN(c2nc(Cl)nc3c2ncn3Cc2ccc(C(=O)Nc3ccccc3N)cc2)CC1 | 75 | 13.4 | 71.6 | 80.5 | 72.8 | 55 | 60.4 | 6.16 | 1.17 | 0.31 | 2.01 | 1.6
7 | Cc1ccc(Nc2nc(Cl)nc3c2ncn3Cc2ccc(/C=C/C(=O)Nc3ccccc3N)cc2)cc1 | 43 | 31.3 | 0.27 | 41.8 | 15 | 51.3 | 33.6 |  |  |  |  | 
8 | Nc1ccccc1NC(=O)c1ccc(Cn2cnc3c(N4CCOCC4)nc(Cl)nc32)cc1 | 71.3 | 5.05 | 77.7 | 93.2 | 80.7 | 47 | 56.9 | 6.09 | 2.03 | 0.45 | 2.82 | 2.68
9 | Nc1ccccc1NC(=O)/C=C/c1ccc(Cn2cnc3c(NCc4ccccc4)nc(Cl)nc32)cc1 | 37.7 | 4.62 | 2.85 | 22.5 | 17.4 | 49.1 | 11.5 |  |  |  |  | 
10 | Nc1ccccc1NC(=O)c1ccc(CNc2nc(Cl)nc3c2ncn3C2CCCC2)cc1 | 74.9 |  | 75.6 | 90.9 | 80.6 | 57.4 | 54.7 | 5.78 | 3.02 | 0.85 | 3.43 | 2.79
11 | Nc1ccccc1NC(=O)/C=C/c1ccc(Cn2cnc3c(Nc4ccccc4)nc(Cl)nc32)cc1 | 41.9 | 2.05 | 7.75 | 14.8 | 30.9 | 28.7 | 16.4 |  |  |  |  | 
12 | CCCCn1cnc2c(Nc3cccc(Cl)c3)nc(NCCOCc3ccc(/C=C/C(=O)Nc4ccccc4N)cc3)nc21 | 30.4 | 25.7 | 4.76 | 24.6 | 10.8 | 51.1 | 20.4 |  |  |  |  | 
13 | Nc1ccccc1NC(=O)/C=C/c1ccc(Cn2cnc3c(N4CCOCC4)nc(Cl)nc32)cc1 | 40.9 | 1.24 | 17.8 | 25.7 | 55.4 | 37.9 | 19 |  |  |  |  | 
14 | Nc1ccccc1NC(=O)c1ccc(Cn2cnc3c(NCc4ccccc4)nc(Cl)nc32)cc1 | 62.8 | 44.7 | 68.3 | 76 | 78.3 | 61.2 | 7.55 | 11.2 | 6.77 | 1.06 | 7.72 | 5.83
15 | CCCn1cnc2c(NCc3ccc(C(=O)Nc4ccccc4N)cc3)nc(Cl)nc21 | 14.1 | 31 | 28.5 | 11.4 | 29.6 | 39.2 | 12.4 |  |  |  |  | 
16 | Nc1ccccc1NC(=O)/C=C/c1ccc(Cn2cnc3c(Nc4cccc(Cl)c4)nc(Cl)nc32)cc1 | 49.3 | 7.11 | 12.9 | 23.6 | 15.8 | 29.4 | 35.8 |  |  |  |  | 
17 | Nc1ccccc1NC(=O)c1ccc(Cn2cnc3c(Nc4cccc(Cl)c4)nc(Cl)nc32)cc1 | 66.7 | 10.3 | 56.2 | 61.3 | 78.4 | 67 | 29.9 | 6.58 | 11.3 | 2.34 | 9.8 | 6.08
18 | CCCCn1cnc2c(NCc3ccc(C(=O)Nc4ccccc4N)cc3)nc(Cl)nc21 | 19.6 | 19.7 | 4.89 | 9.56 | 40.9 | 23.7 | 6.8 |  |  |  |  | 
19 | Nc1ccccc1NC(=O)c1ccc(Cn2cnc3c(Nc4cccc(OC(F)(F)F)c4)nc(Cl)nc32)cc1 | 31.2 | 47.7 | 1.6 | 37.4 | 46.6 | 62.4 | 1.88 |  |  |  |  | 
20 | Nc1ccccc1NC(=O)c1ccc(CNc2nc(Cl)nc3c2ncn3Cc2ccccc2)cc1 | 5.32 | 43.8 | 7.7 | 27.6 | 11.4 | 46.4 | 5.01 |  |  |  |  | 
21 | COC(CCn1cnc2c(NCc3ccc(C(=O)Nc4ccccc4N)cc3)nc(Cl)nc21)OC | 34.2 | 43.7 | 6.39 | 29.5 | 11.9 | 51.2 | 8.52 |  |  |  |  | 
22 | Nc1ccccc1NC(=O)c1ccc(Cn2cnc3c(Nc4ccc(-c5ccccn5)cc4)nc(Cl)nc32)cc1 | 41.2 | 18.1 | 69.5 | 43.9 | 73.7 | 30.8 | 11.5 | 18.4 | > 20 | 1.25 | 30.1 | 18.5
23 | CC1CCN(c2nc(Cl)nc3c2ncn3Cc2ccc(C(=O)Nc3ccccc3N)cc2)CC1 | 65.3 | 11.8 | 70.9 | 75.3 | 78.6 | 40.9 | 1.22 | 7.4 | 4.5 | 0.95 | 5.18 | 4.24
24 | CCC(C)n1cnc2c(NCc3ccc(C(=O)Nc4ccccc4N)cc3)nc(Cl)nc21 (configuration not stated) | 65 | 47.3 | 74.6 | 94.7 | 75.1 | 67.7 | 45 | 4.94 | 3.03 | 0.72 | 2.99 | 2.88
